High-throughput results from PubChem BioAssay.
Rows were chosen to be rich in hits. Some 1.6% of all compounds tested hit in one or more screens of this group.
VLA-4 inh: inhibition in a human VLA-4 binding assay; P13612; VLA-4 expressing cells, ligand binding flow cytometry; inhibition, % (about 7 µM as worked out from the volumes in the protocol); 330,000 compounds, 0.2% hits; in the data active = inhibition above about 50%
NR2E3 ag-1: NR2E3 (human) agonism; inhibition of corepressor binding, % at 4.78 µM; GST-NR2E3/biotin-RetCOR TR-FRET, 1536-well; AID 2300; 320,000 compounds, 0.12% hits; Q9Y5X4;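 active = percent inhibition above the cutoff of mean plus 3 SD of all tested compounds, set per screening campaign, cut at about 20% in these data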;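 note: 0% = DMSO wells and 100% = biotin wells as full block of FRET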
Target sequence (Q9Y5X4 whole entry, looked up): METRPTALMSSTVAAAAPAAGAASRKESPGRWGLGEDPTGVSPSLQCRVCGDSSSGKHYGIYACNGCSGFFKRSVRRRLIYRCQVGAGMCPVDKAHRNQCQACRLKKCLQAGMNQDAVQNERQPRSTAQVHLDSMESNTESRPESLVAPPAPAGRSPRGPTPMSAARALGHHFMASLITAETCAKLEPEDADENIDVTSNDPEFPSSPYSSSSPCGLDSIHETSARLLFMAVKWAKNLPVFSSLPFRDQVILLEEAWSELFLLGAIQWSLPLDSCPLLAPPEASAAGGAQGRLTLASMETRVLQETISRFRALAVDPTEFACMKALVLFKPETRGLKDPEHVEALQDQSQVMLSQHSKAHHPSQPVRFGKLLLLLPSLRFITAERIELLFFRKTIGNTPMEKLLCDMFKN
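Assay system: NR2E3–RetCOR corepressor complex. Quantity: 1.35 nM GST-NR2E3. Buffer or medium: pH 7.5 Tris-based buffer. Reagent: biotinylated RetCOR corepressor at 7 nM final. Schedule: 5 h at 4 °C. Detection: TR-FRET, emission read at 617 and 671 nm. Replicates: one well per compound, singlicate testing.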
NR2E3 ag-2: agonists of human NR2E3 nuclear receptor | Q9Y5X4 | CHO-S Gal4-NCOR/VP16-NR2E3 two-hybrid, luciferase | inhibition of corepressor binding, % at 3.98 µM | 360,000 compounds, 0.35% hits | AID 602229;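 active = inhibition above the mean of all tested compounds plus 3 SD, cut at about 70% in these data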;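 note: 0% = DMSO with NR2E3 transfected cells and 100% = cells lacking NR2E3 construct; higher means lower luciferase signal from less NR2E3 corepressor binding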
PG9 Ab binder: PG9 antibody binding by small molecule | TR-FRET gp120-PG9 antibody binding | inhibition, % at 6.7 µM | 360,000 compounds, 0.43% hits | AID 624416; in the data active = inhibition above about 8.5%
NR1D1 modulator: Rev-erb alpha (human) modulation; 370,000 compounds, 0.79% hits; AID 1259318; P20393; Rev-erbα–FITC-DNA binding, fluorescence polarization, 90 min; activity, % at 10 µM;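 active = activity above about 14%, limit read from the data; passing the limit was not always enough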;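 note: 0% = DMSO wells with 35 nM protein and 100% = DMSO wells with 750 nM protein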
VLA-4 allo CP: human VLA-4 allosteric modulation in cherry picked compounds | inhibition, % at 6.7 µM | AID 2813 | 1,300 compounds, 2% hits | U937 cells, HUTS-21 LIBS mAb binding, flow cytometry; LDV ligand present at threefold Kd | shares compounds with VLA-4 inh; in the data active = inhibition above about 40%;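 note: 0% = ligand without compound and 100% = no ligand background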
* hit, by the source's call; · = no result given.

SMILES	VLA-4 inh	NR2E3 ag-1	NR2E3 ag-2	PG9 Ab binder	NR1D1 modulator	VLA-4 allo CP
CC1CN(CCOCCSc2ccccc2)CC(C)O1 (centres undefined)	46	7	-27	-2	2	2
COc1ccc(Cn2c(NC(=O)c3ccccc3)nc(Cc3ccccc3)c2-c2ccccc2)cc1	·	·	·	·	8	·
COC(=O)c1cc2c(ccn2-c2ccc(F)cc2)n1C(C)C	63*	0	-51	-1	4	10
CC(=O)OC12CCCN(C1)/C(=C/c1cccc(N(C)C)c1)C2 (centres undefined)	·	·	·	·	2	·
O=C(NC1CC[C@@]23CCCN2C(=O)CCC[C@H]3C1)c1ccccc1 (some centres undefined)	·	·	·	·	-8	·
O=C(NCc1cccc(Cl)c1)c1ccc2nc(N3CCOCC3)sc2c1	23	2	-28	-2	3	0
Cc1noc(C)c1CSc1ncnc2sc3c(c12)CCCCC3	42	-2	-7	0	1	0
Cc1cccc(N2CCN(C(=O)c3ccc(Cl)c(NC4=NC5CS(=O)(=O)CC5S4)c3)CC2C)c1 (centres undefined)	-14	1	28	-2	-2	-6
COc1ccccc1-c1sc2cc3c(cc2c1-c1ccc(OCCN2CCOCC2)cc1)OCO3	·	·	12	·	·	0
C=CCSc1nc(-c2ccccc2)c2cc(Cl)ccc2n1	2	1	1	0	5	·
CN(CC#Cc1ccccc1)C(N)=NC(=O)/C=C/c1cccc(C(F)(F)F)c1	·	·	·	·	-2	·
Cc1cccc(CNC(=S)OC2CCC23CCC(c2ccccc2)CC3)c1 (centres undefined)	·	·	·	·	1	·
Cc1csc2c(N3CCN(C(=O)NC(C)(C)C)CC3)ncnc12	4	0	8	0	7	·
Cc1ccc(C(=O)N2CCC(C)CC2)cc1NC1=NC2CS(=O)(=O)CC2S1 (centres undefined)	67*	4	-16	-1	-6	0
NC(=O)[C@H]1CC2(CC(c3cccc(NC(=O)[C@H]4CCC(=O)N4)c3)=NO2)CN1C(=O)c1ccccc1 (some centres undefined)	51*	4	-3	-2	-2	6
CCCCc1c(-c2ccccc2OC)ncn1Cc1ccc(F)cc1F	·	·	·	2	0	·
CCCCN(CCCC)CCn1cnc2c([nH]c3ccc(OC)cc32)c1=O	-4	1	-17	0	1	-12
CNC(=O)C(=O)Nc1c(C)cc(C)cc1C	43	-7	-23	-3	0	-4
Cc1ccc(C(=O)N2CC(C)CC(C)C2)cc1NC1=NC2CS(=O)(=O)CC2S1 (centres undefined)	-7	6	-9	-1	-2	2
C=Cc1ccc(Cn2c(C)c(C(=O)NCc3cccc(C)c3)sc2=O)cc1	·	·	-5	1	8	·
O=C(Nc1ccc(F)cc1F)c1ccc2nc(N3CCOCC3)sc2c1	33	0	-146	6	1	14
O=C(c1ccc(Cl)c(NC2=NC3CS(=O)(=O)CC3S2)c1)N1CCN(c2ccccc2)CC1 (centres undefined)	-3	-1	1	-3	-2	0
O=C(c1ccc2c(c1)OCCO2)N1CCCCC1	5	-1	-2	1	-3	·
CCc1nc(SCC(=O)NC2CC2)c2c(C)c(C)sc2n1	4	4	-24	-1	7	·
COc1ccc(S(=O)(=O)Nc2ccc3c(c2)OCO3)cc1OC	-23	-1	-7	-1	3	·
SMILES	VLA-4 inh	NR2E3 ag-1	NR2E3 ag-2	PG9 Ab binder	NR1D1 modulator	VLA-4 allo CP
Cc1ccc2c(c1)sc(=NC(=O)C1CC1)n2C	-1	1	-128	3	-2	·
O=C(c1cc(-c2cccs2)nc2ccccc12)N1CCN(S(=O)(=O)c2ccccc2)CC1	13	1	3	1	-2	-13
COc1ccc(/C=N/NC(=O)CCc2n[nH]c(=O)[nH]c2=O)cc1O	45	1	-29	-1	-4	2
S=C(Nc1cc(Cl)cc(Cl)c1)N1CCN(c2ccccn2)CC1	8	·	3	2	1	·
OC[C@H]1O[C@@H](n2cnc3c(NC4CCCC4)ncnc32)[C@H](O)[C@@H]1O	5	4	7	0	2	3
CC(C)(C)NCC(O)CSc1nc(-c2ccc(C(N)=O)s2)cs1 (centres undefined)	·	·	·	·	9	·
O=C(CN1C(=O)CCSc2ccccc21)Nc1cccc(Cl)c1F	·	·	·	·	1	·
COc1ccc(CNCCNC(=O)c2cccs2)cc1OC	65*	2	7	-1	-3	0
Cc1ccccc1Oc1ccc(NC(=O)C2CC=CCC2C(=O)O)cc1 (centres undefined)	54*	3	-7	-1	4	5
CCOc1ccc(NC(=O)C2CCN(S(=O)(=O)c3ccc4c(c3)C(C)(C)C(=O)N4C)CC2)cc1	-2	6	0	0	4	1
COc1ccccc1-c1nc2ccc(Cl)cc2c(=O)n1O	42	3	5	3	4	-5
CN(C)CCOc1ccc(-c2c(-c3ccccc3)sc3ccccc23)cc1	70*	·	17	-4	5	30
C/C(=N\NC(=O)c1ccccc1)c1ccc2c(c1)OCO2	71*	1	-68	-2	2	12
O=C(OCC(=O)N1CCOCC1)c1ccc[nH]c1=O	52*	0	-11	0	1	2
c1ccc(-c2nnc(CN3CCCCC3)o2)cc1	45	1	-9	1	-2	-12
COc1ccc(NC(=O)COc2cccc3c2OC(C)(C)C3)c(OC)c1	·	·	24	-3	5	·
CCCCN(C)C(=O)c1cn(C(C)c2ccccc2)nn1 (centres undefined)	·	·	·	·	0	·
CC(=O)c1cccc(S(=O)(=O)Nc2ccc3nc(C)sc3c2)c1	-1	4	41	1	-4	·
Cc1nn(C)c(C)c1S(=O)(=O)N(CC(=O)NCc1ccco1)c1ccc(C(C)C)cc1	64*	1	·	·	·	7
Cn1c(Cc2cccs2)nnc1SCC(=O)Nc1ccc2cn[nH]c2c1	·	·	·	·	3	·
O=C(Nc1ccc(Cl)c(Cl)c1)Nc1ccccc1O	-27	2	-108	-1	-1	-35
COc1ccc(-c2nc(C)ncc2-c2ccc(Cl)cc2)c(O)c1	68*	0	-5	1	3	21
COc1ccc(Cl)cc1NC(=O)CN(C)C(=O)Cn1c(=O)oc2ccccc21	-17	3	-21	-1	1	-2
